Hits are enriched below; roughly 1.3% of the tested compounds scored in any of these assays.
Keap1 Nrf2 FP – disrupts human Keap1 binding to Nrf2 peptide. 340,000 tested, 0.15% active. inhibition, % at 9.4 µM. Q14145. Keap1 Kelch-Nrf2 peptide fluorescence polarization, 1536-well; in the data active means inhibition above about 12%;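 further: human Keap1 Kelch domain with fluorescein labeled Nrf2 9mer peptide probe; 0% = neutral control wells and 100% = peptide positive control; higher means more block of Keap1 binding to Nrf2 peptide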
Target sequence (Q14145 whole entry, looked up, the tested form may be a part): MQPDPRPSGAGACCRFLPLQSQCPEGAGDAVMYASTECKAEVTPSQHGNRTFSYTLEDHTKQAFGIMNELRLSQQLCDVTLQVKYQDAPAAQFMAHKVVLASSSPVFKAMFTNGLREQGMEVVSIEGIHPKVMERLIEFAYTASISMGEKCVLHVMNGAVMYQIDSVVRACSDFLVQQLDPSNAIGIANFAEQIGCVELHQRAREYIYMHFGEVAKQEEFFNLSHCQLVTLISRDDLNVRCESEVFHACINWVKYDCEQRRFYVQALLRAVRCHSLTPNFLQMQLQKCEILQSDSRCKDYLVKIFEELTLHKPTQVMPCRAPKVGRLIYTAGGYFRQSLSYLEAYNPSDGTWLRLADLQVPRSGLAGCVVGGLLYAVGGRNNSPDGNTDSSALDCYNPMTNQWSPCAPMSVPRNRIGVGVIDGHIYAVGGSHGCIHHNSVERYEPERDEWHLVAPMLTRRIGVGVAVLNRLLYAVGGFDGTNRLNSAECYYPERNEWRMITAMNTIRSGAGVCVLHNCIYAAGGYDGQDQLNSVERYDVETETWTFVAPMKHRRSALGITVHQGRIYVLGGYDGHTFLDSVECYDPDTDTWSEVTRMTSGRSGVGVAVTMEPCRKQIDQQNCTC
CAL PDZ FP-1 – human CAL PDZ-peptide interaction inhibition; inhibition, % at 20 µM; Q9HD26; purified CAL PDZ, TMR-peptide fluorescence polarization, 1 h; 330,000 tested, 0.02% active;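 active means highest replicate inhibition of at least 40%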;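 further: plate controls were DMSO neutral control wells for no effect and unlabeled competitor peptide control wells for full effect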
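Assay system – tagged CAL PDZ protein CerCALP, purified · Timing – 1 h at RT · Compound – single point, 20 µM · Measured by – fluorescence polarization from S- and P-plane intensities, G-factor corrected · Evaluation – inhibition from polarization loss · Probe or stimulus – TMR reporter peptide T*-PRC34 · Buffer or medium – pH 7.4 phosphate-saline buffer, reducing agent, detergent, IgG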
RTF Ca sens inh – cardiac RTF calcium desensitization; P19429+P45379; IANBD-labeled cardiac RTF, Ca2+ fluorescence; inhibition, % at 7.15 µM; 340,000 tested, 0.12% active;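 active means inhibition above the mean inhibition of all tested compounds plus 3 SD, cut at about 17% in these data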;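 further: assay run at fixed EC70 calcium of 1.6 mM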
C-LANA FP – blocks KSHV LANA C-terminal domain binding to DNA; MBP-C-LANA/FAM-LBS DNA binding, fluorescence polarization; inhibition, % at 9 µM; 340,000 tested, 0.078% active;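 active means highest replicate inhibition at or above 60% at 9 µM, even if other replicates fall short; inactive means all replicates below 60% inhibition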;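 further: 0% = neutral control wells and 100% = 4 µM acridine orange control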
CAL PDZ FP-2 – CAL PDZ (human) peptide binding inhibition. 300,000 tested, 0.92% active. inhibition, % at 24.9 µM. Q9HD26. purified CAL PDZ, TMR-peptide fluorescence polarization, 1 h;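 active means mean inhibition of at least 30% with at least half of replicates also reaching 30%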;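 further: 0% = DMSO neutral control and 100% = excess unlabeled competitor peptide PRC23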
RTF Ca sens act – cardiac RTF calcium sensitization; IANBD-labeled TnC RTF fluorescence at EC20 calcium; 0% EC20 calcium, 100% full calcium; activation, % at 7.2 µM; 340,000 tested, 0.24% active; AID 493008;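 active means activation above the mean over all tested compounds plus 3 SD, cut at about 30% in these data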;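 further: rise in fluorescence read as greater calcium sensitivity of cardiac thin filaments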
Keap1 TSA – binds and thermally shifts human Keap1 Kelch domain | shares compounds with Keap1 Nrf2 FP | Keap1 Kelch thermal shift, delta Tm; stronger effect = higher value | max delta Tm, degrees C | 400 tested, 8% active; in the data active means max delta Tm above about 0.48 degrees C
Dye-only ctr – counter-screen for Keap1 thermal shift hits: dye-only artifacts | delta Tm, degrees C (no concentration beside the values) | AID 651858 | Sypro Orange dye-only thermal melt, no protein, delta Tm; top dose 26 µM | shares compounds with Keap1 Nrf2 FP | 140 tested, under 10 active;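 active means at highest dose tested, delta Tm positive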
Active calls of the source: *; i = inactive; . = no result shown; + = active, no number.

SMILES	Keap1 Nrf2 FP	CAL PDZ FP-1	RTF Ca sens inh	C-LANA FP	CAL PDZ FP-2	RTF Ca sens act	Keap1 TSA	others
COc1ccccc1CCNC(=O)CCn1c(=O)c2cccn2c2ccc(F)cc21	-3.8	0.0	-1.6	-1.9	-2.2	-1.2	.
Cc1nn(-c2ccccc2Cl)c(Cl)c1/C=N/Nc1nc2ccccc2s1	34.2*	-0.5	-23.3	3.7	-1.1	-5.0	-0.11
Fc1ccc(C2=CC(c3ccc(Br)o3)n3ncnc3N2)cc1 (centres undefined)	36.4*	-0.3	-196.9	63.6*	-3.4	172.0*	-0.17
CCN(CC(=O)Nc1ccc2c(c1)OCCO2)C(=O)c1ccc(CS(C)(=O)=O)cc1	-2.2	1.6	4.3	5.1	-1.5	3.5	.
Cc1cc(C)cc(NC2=CC(=O)CC(c3ccco3)C2)c1 (centres undefined)	-3.1	-1.3	5.7	0.4	.	3.1	.
COC(=O)N/N=C/c1cn(Cc2ccccc2Cl)c2ccccc12	17.4*	0.1	3.2	1.8	-2.3	-0.9	-0.17	Dye-only ctr=-23.2
CC(=O)c1cccc(NC(=O)COC(=O)CCc2ccc(S(=O)(=O)N3CCOCC3)cc2)c1	-2.5	1.1	-6.1	1.2	.	0.1	.
O=C(CCCN1C(=O)/C(=C\c2ccco2)SC1=S)Nc1ccc(O)cc1C(=O)O	28.1*	-2.3	9.8	109.0*	-2.1	-14.8	0.33	Dye-only ctr=-27.7
O=C(CSCC(=O)Nc1ccccc1)N/N=C/c1c(O)ccc2ccccc12	12.4*	-1.9	1.8	-2.5	-1.8	-9.2	0.09	Dye-only ctr=-26.9
COc1ccc2nc3ccccc3nc2c1NC(=O)c1ccccc1Cl	15.6*	0.2	0.0	9.4	-2.8	-2.3	0.07
Cc1ccn2nc(C(=O)OCC(=O)N(CC(C)C)C3CCS(=O)(=O)C3)nc2n1 (centres undefined)	-0.2	1.2	1.4	-0.3	-2.7	-6.1	.
Cc1ccc(NC(=O)c2ncn(CCCN[C@H](C)c3cccc4ccccc34)n2)cc1C	-2.8	-1.2	-2.7	0.8	-5.8	-5.1	.
O=c1cc(-c2ccccc2)oc2cc(O)ccc12	-6.9	0.3	3.7	-1.4	-0.4	9.2	.
COc1cc(/C=C/CN2CCN(CCC(C)C)C(CCO)C2)ccc1O (centres undefined)	17.7*	-0.5	0.5	0.1	.	1.6	-0.19
CN1CC=C2C(C#N)=C(N)C(C#N)(C#N)[C@H](c3ccoc3)[C@H]2C1	26.6*	-0.2	-56.4	58.0	-7.5	50.5*	-0.08
CCCCNC(=S)Nc1ccc(OC)nc1	12.1*	-2.4	-13.8	16.1	-6.9	2.7	-0.14
C=CCn1cccc(C(=O)Nc2ccc(OC)c(Cl)c2)c1=O	48.1*	-3.4	-8.0	-1.7	-7.0	31.8*	-0.06
O=C(NC1(O)C(=O)c2ccccc2C1=O)c1c(Cl)cccc1Cl	19.5*	-0.4	.	.	.	.	-0.07	Dye-only ctr=-24.4
Cc1ccccc1OCCC(=O)Nc1cc(S(=O)(=O)N2CCCCC2)ccc1N1CCN(C)CC1	54.1*	-0.3	-11.8	28.2	.	18.0	0.02
C=CC[C@@H](CC(=O)N[C@H](CO)Cc1ccccc1)C(=O)N[C@H](COC(=O)[C@@H](CC=C)Cc1ccc(F)cc1)Cc1c[nH]c2ccccc12	1.6	-0.1	-4.4	2.8	-1.4	-0.8	.
CC1OC2(C)OC(=N)C1(C#N)C(C#N)(C#N)C2c1ccccc1 (centres undefined)	22.9*	-0.5	-14.2	36.7	-3.0	14.2	-0.03	Dye-only ctr=-29.1
O=C(O)CC(CC(=O)O)(C(=O)O)c1ccccc1	1.2	-3.1	10.0	-2.1	-2.2	-3.0	.
CN1/C(=C\C=C(C#N)C#N)C(C)(C)c2ccccc21	44.8*	-1.1	-6.7	164.9	-3.9	0.7	0
COc1cc(/C=C/CN2CCN(Cc3ccc(C)o3)C(CCO)C2)ccc1O (centres undefined)	2.2	-2.9	-10.6	0.0	-2.2	5.3	.
COc1ccc(NC(=O)C2CCCC2)cn1	-4.9	-3.2	-0.2	-2.7	-1.1	3.9	.
SMILES	Keap1 Nrf2 FP	CAL PDZ FP-1	RTF Ca sens inh	C-LANA FP	CAL PDZ FP-2	RTF Ca sens act	Keap1 TSA	others
CCCCC1OC2(C)OC(=N)C1(C#N)C(C#N)(C#N)C2c1ccccc1 (centres undefined)	30.0*	-1.1	-18.4	57.3	2.4	17.0	-0.12
CNC(=S)Nc1cccc(C(=O)OC)c1	40.6*	-0.8	.	.	.	.	-0.03	Dye-only ctr=-27.9
CN(C)S(=O)(=O)n1cc(/C=C(\NC(=O)c2ccccc2F)C(=O)N2CCCC2)c2ccccc21	-2.6	-2.5	-2.8	-1.0	-1.2	-6.3	.
CN1/C(=C/C=N/n2cnnc2)C(C)(C)c2ccccc21	1.5	0.7	-3.9	0.4	6.0	-0.8	.
COC(=O)C(NC(=O)c1ccco1)(Nc1cc(C)ccn1)C(F)(F)F (centres undefined)	-2.4	-2.7	3.4	0.3	0.6	0.7	.
CCNc1ccc2noc3c2c1C(=O)c1ccccc1-3	21.5*	43.7*	i	64.5*	18.4	+	0.83*
O=C1c2ccccc2-c2onc3ccc(N4CCCC4)c1c23	16.1*	0.4	i	11.9	1.9	395.5*	0.22
O=C(Nc1ccccc1)c1cccc(S(=O)(=O)NC2CCCC2)c1	-1.2	-3.0	-5.1	0.5	2.8	-1.5	.
COc1cc(Cl)c(C)cc1NCC(=O)Nc1cccc(S(=O)(=O)N2CCCC2)c1	28.0*	1.5	-4.0	15.3	.	12.2	-0.1	Dye-only ctr=-27.4
O=C(CN1C(=O)C(c2ccccc2)Oc2cccnc21)NCc1ccccc1F (centres undefined)	3.7	-2.8	1.2	1.0	-3.1	-2.4	.
COc1ccc(-c2nn(-c3ccccc3)cc2C(=O)N2CCN(C(=O)c3ccco3)CC2)cc1	-2.0	-0.4	-3.6	0.2	1.7	4.3	.
COC(=O)CSc1nc(C)cc(C)c1C#N	-0.8	-1.3	-0.6	-1.6	5.9	-0.1	.
CC(=O)N1CC=C2C(C#N)=C(N)C(C#N)(C#N)[C@H](c3ccoc3)[C@H]2C1	-6.7	-2.6	-19.3	13.4	.	7.7	.
CCN(C(=O)COC(=O)CCCc1c[nH]c2ccccc12)c1c(N)n(Cc2ccccc2)c(=O)[nH]c1=O	-4.2	1.3	-1.4	0.6	-0.6	-0.6	.
N=c1c(S(=O)(=O)c2ccccc2)cc2c(=O)n3ccccc3nc2n1C1CCCC1	-0.4	0.1	7.5	1.1	.	-1.7	.
COc1cc(C(=O)N(C)CC2CCN(CCc3cccc(C(F)(F)F)c3)CC2)ccc1C	-3.9	-18.1	-4.0	-1.3	-5.7	-3.3	.
COc1ccc(Cl)cc1CNCCCSc1ncccn1	-2.1	-0.1	-4.2	-0.1	-0.7	-2.2	.
CCOC(=O)C1CCCN(C(=O)/C(=C/c2ccco2)NC(=O)c2ccccc2)C1 (centres undefined)	-3.5	-2.2	-17.2	0.3	.	-6.6	.
CCOC(=O)/C(C#N)=C\c1ccc(O)c(OC)c1	0.1	-1.0	-2.3	-1.0	-6.8	-4.8	.
COc1cc(C=O)c(-c2c(C=O)cc(OC)c3c2OCO3)c2c1OCO2	0.2	-1.0	2.9	6.9	-1.8	0.0	.
NC(=O)c1cc2ccc(O)cc2oc1=NCc1ccccc1	16.1*	.	-66.5	21.6	-5.4	60.2*	-0.14	Dye-only ctr=-26

Bioassay records from PubChem BioAssay.
